Compound activity: PubChem, Johns Hopkins Ion Channel Center
Sampled rows, rich in hits. Any-hit rate of the full collection: about 3.5%.
MrgX1 antagonist – blocks BAM8-22 activation of human MrgX1 receptor; Q96LB2; MRGX1-HEK293 calcium flux, Fluo-4, BAM8-22 antagonism; stronger effect = lower value; B-score at 10 µM; 310,000 tested, 1.3% active;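 active means calcium-response B-score plate-corrected more than 3 library SD below zero, starting fluorescence within 5 deviations, no agonist response on first addition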;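 further: peak minus trough fluorescence over baseline after final BAM8-22 challenge near maximal dose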
Target sequence (Q96LB2 whole entry, looked up): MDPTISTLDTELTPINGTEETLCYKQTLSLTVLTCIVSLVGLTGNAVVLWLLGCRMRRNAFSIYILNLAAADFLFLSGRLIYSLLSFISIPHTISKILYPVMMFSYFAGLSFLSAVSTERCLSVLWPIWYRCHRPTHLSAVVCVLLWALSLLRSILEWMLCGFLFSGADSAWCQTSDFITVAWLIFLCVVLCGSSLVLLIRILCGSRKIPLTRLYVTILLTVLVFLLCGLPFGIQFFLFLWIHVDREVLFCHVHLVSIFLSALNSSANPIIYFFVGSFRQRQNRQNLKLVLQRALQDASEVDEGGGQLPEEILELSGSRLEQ
RGS4 pot – potentiators or activators of RGS4; HEK293 M3R/inducible RGS4, carbachol calcium flux Fluo4; stronger effect = lower value; B-score at 10 µM; 310,000 tested, 0.92% active;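 active means B-score of the integrated calcium signal more than 4 SD below the library mean, with starting fluorescence not abnormally high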;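 further: negative B-score means reduced calcium response which marks RGS4 activation or potentiation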
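Also added: carbachol at ECmax as muscarinic agonist stimulus; Assay system: HEK293 cells with stable M3R and inducible RGS4; Timing: overnight RGS4 induction, 30 min dye load 37 °C, 20 min compound RT; Measured by: Fluo4-AM (2 µM) calcium-flux fluorescence, kinetic read.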
MrgX1 ag – activates human MrgX1 receptor signaling; Q96LB2; MrgX1-HEK293 cells, Fluo-4 calcium fluorescence, agonist mode; stronger effect = higher value; B-score at 10 µM; 310,000 tested, 0.44% active; AID 588627;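 active means calcium response B-score plate-corrected fluorescence ratio at least 3 library SD, with starting fluorescence B-score inside 5 SD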
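System: HEK293 cells stably expressing human MrgX1 receptor; Dosing: test compound in the initial addition of three; Schedule: overnight plating, then 30 min 37 °C plus 30 min room-temperature dye loading; Detection: kinetic calcium dye fluorescence, Fluo-4 NW; Controls: per-plate positive and negative controls for Z′ factor.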
MrgX1 PAM – human MrgX1 positive allosteric modulation, primary screen; 310,000 tested, 0.63% active; MrgX1-HEK293, Fluo-4 calcium flux, FDSS; stronger effect = higher value; Q96LB2; AID 588675; B-score at 10 µM;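 active means plate-corrected calcium response at least 3 library SD above typical, normal starting fluorescence, not activating the receptor alone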;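 further: compound read alongside a low EC10 to EC30 dose of BAM8-22 agonist; peak minus trough fluorescence over baseline measured at the second addition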
RGS4 inh – human RGS4 inhibition; HEK293 M3R/RGS4 inducible, Fluo-4 calcium flux; stronger effect = higher value; triggered by carbachol at its EC20; P49798; 310,000 tested, 0.45% active; B-score at 10 µM;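 active means B-score, a plate-corrected calcium signal, over three deviations above library mean, with baseline fluorescence within five deviations of library mean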;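 further: RGS4 expression induced by doxycycline in cells with stable M3 receptor; B-score is computed from the integrated fluorescence ratio over baseline after carbachol; higher B-score means a larger calcium signal and so more RGS4 inhibition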
Target sequence (P49798 whole entry, looked up): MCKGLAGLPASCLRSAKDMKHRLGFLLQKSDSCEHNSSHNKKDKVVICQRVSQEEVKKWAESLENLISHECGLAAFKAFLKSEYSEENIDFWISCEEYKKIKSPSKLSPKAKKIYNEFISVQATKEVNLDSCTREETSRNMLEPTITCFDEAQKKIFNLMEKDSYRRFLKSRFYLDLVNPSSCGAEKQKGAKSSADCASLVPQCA
Each line names hits and unclear results; the compound was inactive in the other large screens.

O=C(CN1CCCC1)N1CCCc2ccccc21	none
COc1cccc(CN(C)C(=O)c2cc(-c3cccs3)nc3ccccc23)c1	RGS4 pot -9.1
N/C(=N\OC(=O)c1ccc(Cl)c(Cl)c1)c1cccc(CSc2ccccn2)c1	RGS4 pot -7.5
O=c1c(C(c2ccccc2)c2c(O)sc3ccccc3c2=O)c(O)sc2ccccc12	MrgX1 antagonist -4.6
CCc1ccccc1NS(=O)(=O)c1cc2c3c(c1)CCN3C(=O)CC2	none (no result: MrgX1 antagonist, MrgX1 ag, MrgX1 PAM)
CCOc1cc(/C=N/NC(=O)C(O)(c2ccccc2)c2ccccc2)ccc1OC(=O)c1ccco1	RGS4 pot -10
Cc1cc(Nc2ccccc2)nc(-c2ccccc2O)n1	none
N#CC(C#N)=C1C=CC=CN1/C(=C\c1ccco1)C(=O)c1ccccc1	none (no result: RGS4 pot, RGS4 inh)
O=C(NCC(c1ccco1)N1CCc2ccccc2C1)C(=O)Nc1ccccc1F (stereo unspecified)	none
Cc1sc(NC(=O)c2ccco2)nc1-c1ccc2c(c1)CC(C)N2C(=O)C1CC1 (stereo unspecified)	RGS4 pot -7.07
Cc1ccc(-c2nnc(SCC(=O)NC(=O)Nc3ccc(C)cc3C)n2N)cc1	none
COCCNC(=O)C(c1ccco1)N(C(=O)Cn1nnc2ccccc21)c1ccc(C)cc1C (stereo unspecified)	MrgX1 PAM 7.92
Nc1c(S(=O)(=O)c2cccc(Cl)c2)c2nc3ccccc3nc2n1/N=C/c1ccc(O)c(O)c1	RGS4 inh 16
C[C@H]1O[C@H](O[C@H]2[C@H](O[C@@H]3CC[C@@]4(C)C(CC[C@]5(C)C4CC=C4[C@@H]6CC(C)(C)CC[C@]6(C(=O)O[C@@H]6O[C@H](CO)[C@@H](O)[C@H](O)[C@H]6O)CC[C@]45C)C3(C)C)O[C@H](C(=O)O)[C@@H](O)[C@@H]2O)[C@@H](O)[C@@H](O)[C@@H]1O (stereo partly specified)	none (no result: RGS4 pot, RGS4 inh)
COc1ccc(C2=NOC(C(=O)NCCCN3CCOCC3)C2)cc1 (stereo unspecified)	MrgX1 antagonist -5.13
O=C(N/N=C/c1ccccc1Br)c1ccc(CSc2cccc3cccnc23)cc1	none
COc1ccc(-c2nc3ccccc3nc2-c2ccc(OC)cc2)cc1	RGS4 pot -7
O=C1CC(Cc2ccccc2)C(=O)N1CCc1ccc2c(c1)OCO2 (stereo unspecified)	none
COc1ccc([C@@H]2[C@@H](C(=O)C(C)(C)C)N3N=Cc4ccccc4[C@@H]3C23C(=O)OC(C)(C)OC3=O)cc1OC	RGS4 pot -7.2
CCC(=O)Nc1cccc(C2=NOC3(C2)C[C@@H](C(N)=O)N(C(=O)COc2ccc(Cl)cc2)C3)c1 (stereo partly specified)	MrgX1 PAM 8.9
CCn1c(SCC(N)=O)nc2sc3c(c2c1=O)CCN(C)C3	none
C#CCOCCOCCOCCNc1nc(N2CCN(C(=O)CCCCCCCCCCNC(=O)[C@H](CCCCN)n3cc(CCO)nn3)CC2)nc(N2CCN(C(=O)CCCCCCCCCCNC(=O)[C@H](CCCN=C(N)N)n3cc(C[C@@H](C)CC)nn3)CC2)n1	MrgX1 ag 153 (no result: RGS4 pot, RGS4 inh)
O=C(NC(=S)Nc1ccccc1Cl)c1ccco1	none
COc1ccc(/C=C/C(=O)c2ccc(Cl)cc2)c(OC)c1	MrgX1 antagonist -4.89
COc1cc(F)ccc1S(=O)(=O)N1CCN(c2ccccc2)CC1	none
O=c1c2ccccc2c(/C=N/NS(=O)(=O)c2ccccc2)c(O)n1-c1ccccn1	MrgX1 ag 52.5
COC(=O)C1(C(=O)OC)NOC2C(=O)N(c3ccccc3)C(=O)C21 (stereo unspecified)	MrgX1 antagonist -5.7
CCCCNC(=O)CCCCCn1c(=O)[nH]c2cc(C(=O)OC)ccc2c1=O	MrgX1 PAM 13.6
COc1ccc(CN2CCNC(=O)C2CC(=O)NCCN2CCCCC2=O)c(F)c1 (stereo unspecified)	none
O=[N+]([O-])c1cc(S(=O)(=O)N2CCCCCC2)ccc1F	MrgX1 PAM 6.6 (no result: RGS4 pot, RGS4 inh)
CC(C)CS(=O)(=O)C1=NSC2=NC(=O)/C(=C\c3ccc(OC(=O)c4ccco4)cc3)C(=N)N21	MrgX1 PAM 14.7
CC(C)CC1=NN(C(=O)c2ccco2)C(O)(C(F)(F)F)C1 (stereo unspecified)	none
C/C(=C\C(=O)C(F)(F)F)Nc1cc(C)cc(C)c1	none
CCn1c(SCC(=O)N2c3ccccc3CCc3ccccc32)nc2c1c(=O)n(C)c(=O)n2C	none
Cc1cc(N/N=C/c2c(O)ccc3ccccc23)nc(-c2ccccc2O)n1	RGS4 pot -8
Cc1cccc(NC(=S)N(Cc2cccs2)Cc2cc3cc(C)cc(C)c3[nH]c2=O)c1	MrgX1 antagonist -5.4
O=CN/N=C/c1c(O)ccc2ccccc12	MrgX1 antagonist -5
O=C(Nc1ccccc1N1CCCCC1)c1ccc(-c2cccc(Cl)c2)o1	none
CC(=O)Nc1cccc(NC(=O)c2cc(-c3cccnc3)nc3ccc(Br)cc23)c1	none
CSc1ccc(OC2CCN(Cc3ccccc3)CC2)cc1	RGS4 pot -7.86
CN1/C(=C\C(=O)C[n+]2ccc3ccccc3c2)C(C)(C)c2ccccc21	none (no result: MrgX1 antagonist, MrgX1 ag, MrgX1 PAM)
COC(=O)CCC(=O)OC1(C)C(=O)C2=CN(Cc3ccc(OC)cc3)C(c3ccc(OC)cc3)=CC2=C(Br)C1=O (stereo unspecified)	MrgX1 antagonist -4.86
Cc1ccccc1C(=O)c1cccn1CC(=O)NC(C)c1ccccc1 (stereo unspecified)	none
CC(C)Cn1c(=O)c(C(=O)Nc2cnccn2)c(O)c2ccccc21	none
CC(C)(O)C(=O)NNC(=S)NCc1ccco1	MrgX1 antagonist -5.4
COc1ccc(-n2ncc3c(N4CCN(Cc5ccccc5)CC4)ncnc32)cc1	RGS4 pot -7.4
O=C(Oc1cccc2cccnc12)c1ccco1	none
Cc1ccc(C(=O)Nc2ccccc2[N+](=O)[O-])cc1S(=O)(=O)N1CCOCC1	MrgX1 PAM 8.03
CCOCCCNc1nc2c(C)cccn2c(=O)c1/C=C1\SC(=S)N(CC(C)C)C1=O	MrgX1 antagonist -6.8
CCOc1ccc(N2CC(C(=O)NNC(=O)c3ccc(Br)cc3)CC2=O)cc1 (stereo unspecified)	none
COc1ccc(/C=c2\sc3nc(=O)c(C)nn3c2=O)c(OC)c1	MrgX1 ag 27.1
CC(C)(C)N(Cc1nc(-c2ccccc2)no1)C(=O)c1ccc2c(c1)OCO2	none
CCn1nc(NS(=O)(=O)c2ccc(NC(C)=O)cc2)c2cc3cccc(C)c3nc21	none
CN(/N=C/c1cc([N+](=O)[O-])ccc1O)c1ccccc1	none
COc1cccc(NC(=O)c2cc3cccc(OC)c3o/c2=N\O)c1	RGS4 inh 6.1
O=C(NC1CCCN(Cc2ccc(Cl)cc2)C1)c1ccnc(Cl)c1 (stereo unspecified)	none
COc1ccccc1C(=O)NN(C)C1=NS(=O)(=O)c2ccccc21	none
O=[N+]([O-])c1cnc(Sc2ccncn2)s1	RGS4 pot -9.8
Cc1c(C=O)c2ccccn2c1C(=O)c1ccc(Cl)c([N+](=O)[O-])c1	MrgX1 antagonist -4.61
